Here are results for 3 compounds from ChEMBL document CHEMBL1147071, “Bisphosphonates as inhibitors of Trypanosoma cruzi hexokinase: kinetic and metabolic studies” (J Biol Chem, 2007).

For test [1], the target named is T1, Hexokinase (Trypanosoma cruzi, UniProt Q8ST54).
T1 sequence (Q8ST54 whole entry): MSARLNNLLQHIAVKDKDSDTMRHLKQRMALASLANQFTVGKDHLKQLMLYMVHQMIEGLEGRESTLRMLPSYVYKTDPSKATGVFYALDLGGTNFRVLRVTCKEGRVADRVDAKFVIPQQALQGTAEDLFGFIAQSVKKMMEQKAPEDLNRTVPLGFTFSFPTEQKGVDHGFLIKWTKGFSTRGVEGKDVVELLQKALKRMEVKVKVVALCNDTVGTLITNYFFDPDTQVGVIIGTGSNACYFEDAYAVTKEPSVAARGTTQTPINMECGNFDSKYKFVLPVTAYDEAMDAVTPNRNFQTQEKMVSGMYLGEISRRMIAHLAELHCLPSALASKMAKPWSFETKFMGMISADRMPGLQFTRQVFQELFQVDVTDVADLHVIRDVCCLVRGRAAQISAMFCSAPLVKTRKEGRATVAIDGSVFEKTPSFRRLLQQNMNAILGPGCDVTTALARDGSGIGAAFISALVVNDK
Description: Inhibition of glycosomal Trypanosoma cruzi hexokinase in presence of ATP, 2 mM D-glucose and 3 mM MgCl2. An outline of the steps:
(§1)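 Purified intact glycosomes from exponential-phase epimastigotes (latency typically >95%) were permeabilized with digitonin 25 µg mg-1 protein for 1 min, pelleted and resuspended in buffer A (sucrose 225 mM, KCl 20 mM, KH2PO4 10 mM, EDTA 5 mM, Tris-HCl 20 mM, MgCl2 1 mM, pH 7.2). Hexokinase was assayed by coupled NADP+ reduction at 340 nm. Against ATP: 2 mM D-glucose, 3 mM MgCl2. Against glucose: 1 mM ATP, 3 mM MgCl2. Kii and Kis were fitted.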

The subject of test [2] is Trypanosoma cruzi. Description: Effect on endogenous 24-ethyl-5,7-cholesta-dien-3beta-ol level in Trypanosoma cruzi epimastigotes at 20 uM. The class given is functional. Summed up: (§2)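 EP stock epimastigotes grown 120 h in LIT medium with 10% newborn calf serum at 28 °C, with or without compound at the stated concentration. Total lipids were extracted, and free sterols were separated from polar lipids by silicic acid column chromatography. Sterols were quantified by capillary gas-liquid chromatography and mass spectrometry and reported as mass percent of free sterols.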

In test [3] the target is T1, Hexokinase. Description: Inhibition of glycosomal Trypanosoma cruzi hexokinase in presence of ATP, 2 mM D-glucose and 3 mM MgCl2 by competitive inhibition assay. Summed up:
as §1

In test [4] the test system is Trypanosoma cruzi. Description: Reduction in proliferation of Trypanosoma cruzi epimastigotes at 15 uM. Type of test: functional, organism-based. Summed up: (§3)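 Epimastigotes cultured in LIT medium at 28 °C with agitation, with or without 15 µM compound. Cell proliferation, medium glucose and ammonium (enzymatic assays) and medium pH were followed over time. Triplicates.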

For test [5], the target named is T1, Hexokinase. Description: Inhibition of glycosomal Trypanosoma cruzi hexokinase in presence of D-glucose, 1 mM ATP and 3 mM MgCl2. An outline of the steps: as §1
Test [6] deals with Trypanosoma cruzi. Description: Effect on glucose consumption in digitonin permeablized Trypanosoma cruzi. The class given is functional, organism-based. An outline of the steps:
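Resuspended with PEP 6 mM, ADP 6 mM, NaHCO3 7 mM and L-malate 1 mM. Preincubated 60 min at 28 °C with varying compound concentrations before 3 mM D-glucose was added. Medium glucose was assayed enzymatically every 15 min; IC50 determined.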

In test [7] the target is T1, Hexokinase. Description: Inhibition of Trypanosoma cruzi hexokinase in presence of D-glucose, 1 mM ATP and 3 mM MgCl2 by competitive inhibition assay. Summed up:
(§4)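 Homogeneous hexokinase purified from exponential-phase epimastigotes. Activity measured spectrophotometrically by coupling to glucose-6-phosphate dehydrogenase and following NADP+ reduction at 340 nm; rates taken from the initial linear slope. Against ATP: 2 mM D-glucose, 3 mM MgCl2. Against D-glucose: 1 mM ATP, 3 mM MgCl2. Substrate and inhibitor were varied, and Kii and Kis were obtained from fitting plus secondary plots.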

Test [8] addresses T1, Hexokinase. Description: Inhibition of Trypanosoma cruzi hexokinase in presence of ATP, 2 mM D-glucose and 3 mM MgCl2. An outline of the steps: as §4
Test [9] has as its target T1, Hexokinase. Description: Inhibition of glycosomal Trypanosoma cruzi hexokinase in presence of D-glucose, 1 mM ATP and 3 mM MgCl2 by competitive inhibition assay. Summed up: as §1
Test [10] concerns Trypanosoma cruzi. Description: Effect on exogenous cholesterol level in Trypanosoma cruzi epimastigotes at 20 uM. Type of test: functional. An outline of the steps: as §2
Test [11] has as its system Trypanosoma cruzi. Description: Effect on endogenous Ergosta-5,7-24(24')-trien-3beta-ol level in Trypanosoma cruzi epimastigotes at 20 uM. The class given is functional. Summed up:
as §2

Test [12] relates to Trypanosoma cruzi. Description: Inhibition of glucose consumption in Trypanosoma cruzi epimastigotes after 96 hrs. Type of test: functional, organism-based. Summed up:
as §3

For test [13], the system named is Trypanosoma cruzi. Description: Effect on endogenous 24-methyl-5,7,22-cholesta-trien-3beta-ol level in Trypanosoma cruzi epimastigotes at 20 uM. Type of test: functional. An outline of the steps: as §2
Test [14] has as its target T1, Hexokinase. Description: Inhibition of Trypanosoma cruzi hexokinase in presence of ATP, 2 mM D-glucose and 3 mM MgCl2 by mixed inhibition assay.
Test [15] concerns Trypanosoma cruzi. Description: Effect on endogenous Ergosta-5,7-dien-3beta-ol level in Trypanosoma cruzi epimastigotes at 20 uM. The class given is functional. An outline of the steps: as §2
The test system of test [16] is Trypanosoma cruzi. Description: Growth inhibition of Trypanosoma cruzi epimastigotes. The class given is functional, organism-based. An outline of the steps: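 EP epimastigotes grown in LIT medium with 10% newborn calf serum at 28 °C, 120 rpm. Compound added from 100-fold stocks at 1-2 × 10^7 cells ml-1. Densities counted by particle counter and hemocytometer. Percent growth factor based on 96 h growth relative to untreated cells; IC50 from non-linear fit; MIC also reported. Triplicates.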

Test [17] concerns Trypanosoma cruzi. Description: Effect on endogenous 24-ethyl-5,7,22-cholesta-trien-3beta-ol level in Trypanosoma cruzi epimastigotes at 20 uM. Type of test: functional. Summed up: as §2
The test system of test [18] is Trypanosoma cruzi. Description: Inhibition of glucose consumption in Trypanosoma cruzi epimastigotes after 120 hrs. The class given is functional, organism-based. An outline of the steps: as §3
For test [19], the system named is Trypanosoma cruzi. Description: Effect on endogenous Ergosta-7-24(24')-dien-3beta-ol level in Trypanosoma cruzi epimastigotes at 20 uM. The class given is functional. Summed up:
as §2

In test [20] the test system is Trypanosoma cruzi. Description: Effect on exogenous cholesterol level in Trypanosoma cruzi epimastigotes at 50 uM. Type of test: functional. Summed up: as §2
Test [21] has as its system Trypanosoma cruzi. Description: Effect on endogenous 24-ethyl-5,7-cholesta-dien-3beta-ol level in Trypanosoma cruzi epimastigotes at 100 uM. Type of test: functional. An outline of the steps:
as §2

Test [22] deals with T1, Hexokinase. Description: Inhibition of Trypanosoma cruzi hexokinase in presence of D-glucose, 1 mM ATP and 3 mM MgCl2. An outline of the steps: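 Hexokinase purified to homogeneity from exponential-phase T. cruzi epimastigotes. Activity was coupled to glucose-6-phosphate dehydrogenase and read as NADP+ reduction at 340 nm, with initial velocity taken from the slope, linear for at least 5 min. D-glucose was varied at fixed inhibitor levels with 1 mM ATP and 3 mM MgCl2. Kii and Kis came from fitting to a mixed-inhibition equation (intercept/slope secondary plots).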

In test [23] the test system is Trypanosoma cruzi. Description: Effect on exogenous cholesterol level in Trypanosoma cruzi epimastigotes at 100 uM. The class given is functional. Summed up: as §2
Test [24] relates to Trypanosoma cruzi. Description: Effect on endogenous 24-ethyl-5,7-cholesta-dien-3beta-ol level in Trypanosoma cruzi epimastigotes at 50 uM. The class given is functional. An outline of the steps: as §2
In test [25] the test system is Trypanosoma cruzi. Description: Effect on endogenous 24-ethyl-5,7,22-cholesta-trien-3beta-ol level in Trypanosoma cruzi epimastigotes at 50 uM. Type of test: functional. Summed up:
as §2

The structures appear in SMILES notation. Converted amounts (≈) assume the structure as drawn. The source made the active and inactive calls. The calls are words filed in the database; no cut-off is given here.

With `CCn1c2ccccc2c2cc(NC(P(=O)(O)O)P(=O)(O)O)ccc21`, the Ki on Hexokinase [1] turned out to be 1.7 µM; at Hexokinase [3], 1.2 µM; on Hexokinase [5], 4.3 µM; at Hexokinase [7], 0.5 µM; on Hexokinase [8], 2.8 µM; at Hexokinase [9] it was 2.4 µM. The Ki on Hexokinase [14] turned out to be 1.7 µM. For the same compound, the Activity was 8.4% with Trypanosoma cruzi [2]; 18.8% in the test on Trypanosoma cruzi [10]; 3.8% with Trypanosoma cruzi [11]; 23.4% with Trypanosoma cruzi [13]; 26.3% in the test on Trypanosoma cruzi [15]; 19.3% in the test on Trypanosoma cruzi [17]. Moreover, the result in the test on Trypanosoma cruzi [4] and in the test with Trypanosoma cruzi [12] was Active. Further, the half-inhibitory concentration (IC50) with Trypanosoma cruzi [6] is 0.62 µM; in the test on Trypanosoma cruzi [16], 6.4 µM. The compound also registered an MIC against Trypanosoma cruzi [16] of 20 µM (≈ 7.69 µg/mL).
Consider `O=P(O)(O)C(Nc1cccc(Br)c1)P(=O)(O)O`, for which the Activity in the test on Trypanosoma cruzi [2] was determined as 3.4%; in the test with Trypanosoma cruzi [19], 2%; in the test with Trypanosoma cruzi [10] it was 21.3%; with Trypanosoma cruzi [11] it was 6%; in the test with Trypanosoma cruzi [13], 31%; with Trypanosoma cruzi [15], 18%. For the same compound, in the test on Trypanosoma cruzi [17], the Activity is listed as 18.3%. For the same compound, the Ki on Hexokinase [3] stood at 2.6 µM; on Hexokinase [5], 10.6 µM; on Hexokinase [7], 0.4 µM; on Hexokinase [8], 1.2 µM; on Hexokinase [9], 2.9 µM; on Hexokinase [14], 0.6 µM. Also, the result in the test with Trypanosoma cruzi [4] and with Trypanosoma cruzi [18] was Active. Also, the values for the half-maximal inhibitory concentration (IC50) in the test with Trypanosoma cruzi [6] and with Trypanosoma cruzi [16] were 1.2 µM and 7 µM, respectively. In the test on Trypanosoma cruzi [16], this compound had an MIC of 20 µM (≈ 6.92 µg/mL).
In the case of `O=P(O)(O)C(O)(Cc1ccncc1)P(=O)(O)O`, the Ki on Hexokinase [1] came to 10.5 µM; on Hexokinase [3], 11.4 µM; on Hexokinase [5], 43.9 µM; on Hexokinase [7], 3.3 µM; at Hexokinase [8] it was 4.3 µM; at Hexokinase [22], 6 µM. The Ki on Hexokinase [9] came to 3.4 µM; on Hexokinase [14], 2.8 µM. Also, the Activity in the test on Trypanosoma cruzi [20] was 70.9%; in the test with Trypanosoma cruzi [21], 6.7%; in the test with Trypanosoma cruzi [23], 93.3%; in the test with Trypanosoma cruzi [24] it was 14.5%; in the test with Trypanosoma cruzi [25] it was 14.6%. Moreover, the results for the IC50 in the test on Trypanosoma cruzi [6] and with Trypanosoma cruzi [16] were 10.3 µM and 40.6 µM, respectively. 200 µM (≈ 56.6 µg/mL) was the least that counted as inhibitory with Trypanosoma cruzi [16] (MIC).

As usually defined, the Ki is the equilibrium dissociation constant of an inhibitor or competing ligand from its target. The term IC50 denotes the concentration that gives 50% inhibition. High values mean lower potency, low ones higher potency. Broadly, the MIC is the lowest concentration that inhibits growth of the organism.
